Results: ChEMBL document CHEMBL4251576, “Synthesis and biological evaluation of curcumin inspired imidazo[1,2-a]pyridine analogues as tubulin polymerization inhibitors” (Eur J Med Chem, 2018)
The source made the active and inactive calls. The calls are words filed in the database; no cut-off is given here.

What was measured:
HeLa = assay: Cytotoxicity against human HeLa cells assessed as inhibition of cell viability after 48 hrs by MTT assay; assay type: functional, cell-based
How it was run: (§1)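 Cells were seeded at 2.5‒5 x 10^3 per well in DMEM or RPMI with 10% FBS and grown 24 h at 37 °C under CO2. Compounds diluted in medium were added alongside vehicle control for 48 h. MTT (0.5 mg/mL) was added for 4 h, formazan dissolved in DMSO and absorbance read at 570 nm. IC50 is the concentration giving 50% loss of viability; mean ± SD of three experiments, each in triplicate.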

NCI-H460 [1] = assay: Cytotoxicity against human NCI-H460 cells assessed as inhibition of cell viability after 48 hrs by MTT assay; assay type: functional, cell-based; details: NCI-H460, 48 h; how it was run: as §1
DU-145 [2] = assay: Cytotoxicity against human DU145 cells assessed as inhibition of cell viability after 48 hrs by MTT assay; assay type: functional, cell-based; details: DU-145, 48 h; how it was run: as §1
PC-3 [3] = assay: Cytotoxicity against human PC3 cells assessed as inhibition of cell viability after 48 hrs by MTT assay; assay type: functional, cell-based; details: PC-3, 48 h; how it was run: as §1
4T1 = assay: Cytotoxicity against mouse 4T1 cells assessed as inhibition of cell viability after 48 hrs by MTT assay; assay type: functional, cell-based; details: 4T1, 48 h; how it was run: as §1
RWPE-1 = assay: Cytotoxicity against human RWPE1 cells assessed as inhibition of cell viability after 48 hrs by MTT assay; assay type: cell-based; details: RWPE-1, 48 h; how it was run: as §1
NCI-H460 [4] = assay: Potency index, ratio of curcumin IC50 to test compound IC50 for human NCI-H460 cells; assay type: functional
DU-145 [5] = assay: Potency index, ratio of curcumin IC50 to test compound IC50 for human DU145 cells; assay type: functional
[6] = Selectivity index, ratio of IC50 for human RWPE1 cells to IC50 for human PC3 cells; assay type: toxicity; details: RWPE1 cells versus PC3 cells, read-out: Ratio IC50
[7] = (§2) Inhibition of tubulin polymerization in porcine brain at 10 uM after 60 mins by fluorescence assay; design: species or system Sus scrofa
How it was run: (§3)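 Cell-free kit assay using porcine brain tubulin (2 mg/mL) in 80 mM PIPES pH 6.9 with 2.0 mM MgCl2, 0.5 mM EGTA, 1.0 mM GTP and glycerol; compound at 10 µM final, nocodazole as positive control. Polymerization tracked over time as fluorescence of a reporter incorporated into microtubules (ex 360 nm, em 440 nm), with inhibition relative to control.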

Sus scrofa = organism: Sus scrofa; assay: as §2; how it was run: as §3
PC-3 [8] = assay: Cell cycle arrest in human PC3 cells assessed as accumulation at subG1 phase at 1 uM after 24 hrs by propidium iodide staining-based flow cytometric method (reference value: 0.38%); assay type: functional
PC-3 [9] = assay: Cell cycle arrest in human PC3 cells assessed as accumulation at G0/G1 phase at 1 uM after 24 hrs by propidium iodide staining-based flow cytometric method (reference value: 58.41%); assay type: functional
PC-3 [10] = assay: Cell cycle arrest in human PC3 cells assessed as accumulation at G2/M phase at 1 uM after 24 hrs by propidium iodide staining-based flow cytometric method (reference value: 33.13%); assay type: functional
PC-3 [11] = assay: Cell cycle arrest in human PC3 cells assessed as accumulation at subG1 phase at 2 uM after 24 hrs by propidium iodide staining-based flow cytometric method (reference value: 0.38%); assay type: functional
PC-3 [12] = assay: Cell cycle arrest in human PC3 cells assessed as accumulation at G0/G1 phase at 2 uM after 24 hrs by propidium iodide staining-based flow cytometric method (reference value: 58.41%); assay type: functional
PC-3 [13] = assay: Cell cycle arrest in human PC3 cells assessed as accumulation at G2/M phase at 2 uM after 24 hrs by propidium iodide staining-based flow cytometric method (reference value: 33.13%); assay type: functional
PC-3 [14] = assay: Cell cycle arrest in human PC3 cells assessed as accumulation at G0/G1 phase after 24 hrs by propidium iodide staining-based flow cytometric method; assay type: functional
PC-3 [15] = assay: Induction of apoptosis in human PC3 cells assessed as chromatin condensation at 0.5 uM after 48 hrs by acridine orange/ethidium bromide staining-based fluorescence inverted microscopic method; assay type: functional, cell-based
How it was run: (§4)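 PC-3 cells (25000/well) grown 24 h, then exposed 48 h to 0.5, 1 or 2 µM with DMSO control. After PBS wash, stained with acridine orange and ethidium bromide (10 µg/mL each) and imaged at once by fluorescence inverted microscopy (ex 488 nm, em 530 nm, 200x).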

PC-3 [16] = assay: Induction of apoptosis in human PC3 cells assessed as blebbing of cell membrane at 0.5 uM after 48 hrs by acridine orange/ethidium bromide staining-based fluorescence inverted microscopic method; assay type: functional; how it was run: as §4
PC-3 [17] = assay: Induction of apoptosis in human PC3 cells assessed as apoptotic body formation at 1 uM after 48 hrs by acridine orange/ethidium bromide staining-based fluorescence inverted microscopic method; assay type: functional, cell-based; how it was run: as §4
PC-3 [18] = assay: Induction of apoptosis in human PC3 cells assessed as appearance of horse-shoe shaped nuclei at 2 uM after 48 hrs by acridine orange/ethidium bromide staining-based fluorescence inverted microscopic method; assay type: functional, cell-based; how it was run: as §4
PC-3 [19] = assay: Induction of apoptosis in human PC3 cells assessed as early apoptotic cells at 2 uM after 24 hrs by FITC-annexin V/propidium iodide staining-based flow cytometric method (reference value: 7.62%); assay type: functional
PC-3 [20] = assay: Induction of apoptosis in human PC3 cells assessed as late apoptotic cells at 2 uM after 24 hrs by FITC-annexin V/propidium iodide staining-based flow cytometric method (reference value: 5.75%); assay type: functional
PC-3 [21] = assay: Induction of apoptosis in human PC3 cells assessed as necrotic cells at 2 uM after 24 hrs by FITC-annexin V/propidium iodide staining-based flow cytometric method (reference value: 0.32%); assay type: functional
PC-3 [22] = assay: Induction of apoptosis in human PC3 cells assessed as early apoptotic cells at 4 uM after 24 hrs by FITC-annexin V/propidium iodide staining-based flow cytometric method (reference value: 7.62%); assay type: functional
PC-3 [23] = assay: Induction of apoptosis in human PC3 cells assessed as necrotic cells at 4 uM after 24 hrs by FITC-annexin V/propidium iodide staining-based flow cytometric method (reference value: 0.32%); assay type: functional
PC-3 [24] = assay: Induction of apoptosis in human PC3 cells after 24 hrs by FITC-annexin V/propidium iodide staining-based flow cytometric method; assay type: functional, cell-based
PC-3 [25] = assay: Induction of apoptosis in human PC3 cells assessed as appearance of horse-shoe shaped nuclei at 1 to 2 uM after 48 hrs by DAPI staining-based fluorescence microscopic method; assay type: functional, cell-based
How it was run: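 PC-3 cells (25000/well) adhered overnight, then treated 48 h at 1 or 2 µM. After PBS wash, fixed 20 min in 4% neutral buffered formalin, permeabilized 5 min with 0.2% Triton X, and stained 10 min at room temperature with DAPI (1 µg/mL). Nuclei viewed by fluorescence microscopy (ex 350 nm, em 460 nm, 200x).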

PC-3 [26] = assay: Induction of mitochondrial membrane depolarization in human PC3 cells after 24 hrs by JC1 staining-based flow cytometric method; assay type: functional, cell-based
PC-3 [27] = assay: Induction of reactive oxygen species formation in human PC3 cells at 1 to 2 uM after 6 hrs by DCFDA staining-based flow cytometric method; assay type: functional, cell-based
How it was run: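 PC-3 cells at 1 x 10^5 cells/mL adhered overnight, then exposed to 1 or 2 µM. Medium replaced with DCFDA (10 µM) for 0.5 h at room temperature in the dark; fluorescence read by flow cytometry (ex 488 nm, em 530 nm). Mean ± SEM of three experiments, one-way ANOVA with Dunnett's test.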

SMILES: COc1cc(OC)c(/C=C/C(=O)/C=C/c2nc3ccccn3c2-c2ccc(F)c(F)c2)c(OC)c1
- IC50 (HeLa): 2530 nM
- IC50 (NCI-H460 [1]): 2630 nM
- IC50 (DU-145 [2]): 2970 nM
- IC50 (PC-3 [3]): 2110 nM
- IC50 (4T1): 1710 nM
- IC50 (RWPE-1): 4230 nM
- Ratio IC50 (NCI-H460 [4]): 6.5
- Ratio IC50 (DU-145 [5]): 11.1
- selectivity ratio [6]: 2
- IC50 [7]: 8440 nM
- inhibition (Sus scrofa): Dose-dependent effect
- Activity (PC-3 [8]): 0.57%
- Activity (PC-3 [9]): 44.87%
- Activity (PC-3 [10]): 44.65%
- Activity (PC-3 [11]): 0.74%
- Activity (PC-3 [12]): 32.66%
- Activity (PC-3 [13]): 55.84%
- Activity (PC-3 [14]): Dose-dependent effect
- Activity (PC-3 [15]): Active
- Activity (PC-3 [16]): Active
- Activity (PC-3 [17]): Active
- Activity (PC-3 [18]): Active
- Activity (PC-3 [19]): 3.4%
- Activity (PC-3 [20]): 27.94%
- Activity (PC-3 [21]): 1.32%
- Activity (PC-3 [22]): 7.3%
- Activity (PC-3 [23]): 3.12%
- Activity (PC-3 [24]): Dose-dependent effect
- Activity (PC-3 [25]): Active
- Activity (PC-3 [26]): Dose-dependent effect
- Activity (PC-3 [27]): Active
